Screening results deposited in PubChem BioAssay by The Scripps Research Institute Molecular Screening Center.
A selection: hits, their analogues and other compounds. The true share with any hit is near 3.2%.
OX1R antag-1 = antagonists of human orexin 1 receptor; 330,000 compounds, 0.43% hits; AID 434989; CHO/OX1R cells, Fluo-8 calcium fluorescence, orexin A; O43613; inhibition, % at 5 µM;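 active means inhibition above its plate's threshold, mean inhibition of all tested compounds on the plate plus 3 SD, cut at about 37% in these data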;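 further: 0% = orexin A challenge wells and 100% = SB-334867-A antagonist wells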
Target sequence (O43613 whole entry, looked up): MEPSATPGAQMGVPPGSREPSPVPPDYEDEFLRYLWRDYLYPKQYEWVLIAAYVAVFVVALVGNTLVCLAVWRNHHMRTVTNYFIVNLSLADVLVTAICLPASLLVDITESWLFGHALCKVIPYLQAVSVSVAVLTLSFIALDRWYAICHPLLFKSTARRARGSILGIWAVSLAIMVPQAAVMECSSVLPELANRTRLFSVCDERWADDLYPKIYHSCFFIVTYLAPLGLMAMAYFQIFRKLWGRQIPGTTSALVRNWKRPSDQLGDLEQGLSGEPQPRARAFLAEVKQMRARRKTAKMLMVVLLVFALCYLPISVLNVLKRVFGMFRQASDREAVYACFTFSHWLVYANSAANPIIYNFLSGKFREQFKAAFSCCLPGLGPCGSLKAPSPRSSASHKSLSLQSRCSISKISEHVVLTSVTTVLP
TRPN1 ag = activates the zebrafish TRPN1 channel; activation, % at 3 µM; 220,000 compounds, 0.18% hits; HEK293 zebrafish TRPN1-YFP, Fluo-8 calcium fluorescence; 100% = response to 87 µM carbachol; AID 1424;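 active means activation above its plate's cutoff, the mean activation of test wells on that plate plus 3 SD, cut at about 19% in these data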;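 further: 0% = DMSO alone and 100% = 87 µM carbachol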
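System: zebrafish TRPN1-YFP in HEK293 cells / Dosing: 3 µM single point / Timing: dye loading 1 h at 37 °C, then 30 min room temperature / Signal: Fluo-8 calcium fluorescence, excitation 470-495 nm, emission 515-575 nm / Read-out basis: percent activation from peak over basal fluorescence ratio, control-normalized / Control set: high carbachol 87 µM, low DMSO alone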
TRPML3 ag = activates the human TRPML3 channel; HEK293 TRPML3-YFP, Fluo-8 calcium fluorescence; 100% = the carbachol control signal; activation, % at 3 µM; 220,000 compounds, 0.29% hits; Q8TDD5; AID 1448;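 active means activation above its plate's cutoff, the mean activation of the plate's test wells plus 3 SD, cut at about 12% in these data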;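 further: 0% = DMSO only wells and 100% = carbachol wells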
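Material: HEK293 cells stably carrying human TRPML3-YFP; compound dosing: single dose, 3 µM final nominal compound, 0.3% DMSO final; incubation: 1-h 37 °C dye load, 5-s basal, 120-s post-compound reads; technique: Fluo-8 intracellular calcium fluorescence, excitation 470-495 nm, emission 515-575 nm; read-out basis: percent activation from peak-to-basal fluorescence ratio, scaled between DMSO and carbachol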
GPR7 antag = antagonists of human GPR7 (neuropeptides B/W receptor 1); GPR7-expressing cells, fluorescence antagonist assay; inhibition, % at 4.4 µM; 290,000 compounds, 1.1% hits; AID 1861; in the data active means inhibition above about 16%, passing the limit was not always enough;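 further: cells stimulated with the agonist NPW; 0% = agonist with vehicle and 100% = vehicle without agonist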
CHO parental Ca = counter-screen for OX1R antagonists: effect in parental CHO cells; parental CHO-K1, ATP-induced calcium, Fluo-8 fluorescence; inhibition, % at 5.6 µM; 330,000 compounds, 0.63% hits; AID 463079;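 active means inhibition above that plate's mean sample inhibition plus 3 SD, cut at about 26% in these data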;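 further: 0% = ATP-challenged DMSO wells and 100% = DMSO wells without ATP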
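Test system: untransfected parental CHO cell line. Compound: one dose, 5.6 µM nominal. Detection: intracellular calcium via Fluo-8 no-wash fluorescent dye. Measure: % inhibition. Benchmarks: ATP-challenged DMSO wells low, unchallenged DMSO wells high.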
OX1R antag-2 = OX1R (human) antagonism; inhibition, % at 6.6 µM; O43613; 330,000 compounds, 1.8% hits; OX1R-expressing cells, FRET antagonist read-out; AID 485270; in the data active means inhibition mostly above about 38%, no sharp cut-off; inactive means mostly below about 40%;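 further: 0% = agonist challenge alone and 100% = reference antagonist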
* = called active by the depositor; / = no result given; ! = a repeat was not active.

SMILES	OX1R antag-1	TRPN1 ag	TRPML3 ag	GPR7 antag	CHO parental Ca	OX1R antag-2
CC(C)[C@H]1C(=O)O[C@H](C(C)C)C(=O)N(C)[C@@H](C(C)C)C(=O)O[C@H](C(C)C)C(=O)N(C)[C@@H](C(C)C)C(=O)O[C@H](C(C)C)C(=O)N1C	-4	36*	20*	-1	24	14
COc1cccc(N2C(=O)/C(=C/c3ccc(C)o3)C(=O)NC2=S)c1	0	/	/	5	1	-10
COc1cc2c(cc1OC)[C@@H]1C(=O)c3ccc4c(c3O[C@@H]1CO2)C[C@H](C(C)C)O4	12	5	3	21*	60*	57
Cc1ccc(/C=C2\C(=O)NC(=S)N(c3ccccc3F)C2=O)s1	-7	3	1	-9	3	7
O=C1NS(=O)c2cc([N+](=O)[O-])cc([N+](=O)[O-])c21 (centres undefined)	-1	-1	0	-7	-8	67*
CCC(=NCCN1CCCCC1)c1c(O)n(C)c(=O)n(C)c1=O	-14	1	0	-16	8	23
O=C(CCC(=O)N1C[C@H]2C[C@@H](C1)c1cccc(=O)n1C2)NCc1ccc(F)cc1	-11	/	/	/	-9	6
COC(=O)C1=C(c2ccccc2OCc2ccccc2)C[C@@H]2CC[C@H]1N2C(=O)NCc1cccc(F)c1	35	/	/	/	-28	41*
COc1ccc(-c2nc3ccccc3c(=O)o2)cc1	7	0	0	-4	5	13
Clc1ccc(COC(Cn2ccnc2)c2ccc(Cl)cc2Cl)c(Cl)c1 (centres undefined)	39*!	-1	0	13	43*!	25*!
C=C1[C@H]2CC[C@H]3[C@]4(C)C[C@H](O[C@H]5O[C@H](CO)[C@@H](OS(=O)(=O)O)[C@H](OS(=O)(=O)O)[C@H]5OC(=O)CC(C)C)C[C@@H](C(=O)O)[C@H]4CC[C@]3(C2)[C@H]1O	3	/	/	/	-2	13
Clc1ccc(C[n+]2c(-c3ccccc3)cc(-c3ccccc3)cc2-c2ccccc2)cc1	63*	/	/	/	63*	3
Oc1ccc(-[n+]2c(-c3ccccc3)cc(-c3ccccc3)cc2-c2ccccc2)cc1	37	/	/	/	44*	20
CC(=O)Nc1ccc([As](=O)(O)c2ccc([N+](=O)[O-])cc2)cc1	-8	0	1	-15	-7	67*
O=C1/C(=C\c2cc3c(cc2Br)OCO3)N2CCC1CC2	-10	2	0	3	-15	40
CN[C@@H]1C[C@@H](c2ccc(Cl)c(Cl)c2)c2ccccc21	-7	5	5	47*	7	-2
CCOP(=O)(OCC)/C(C#N)=C/c1ccoc1	/	2	2	-9	/	/
Cc1nc2cc([N+](=O)[O-])ccc2c(=O)n1-c1ccccc1[N+](=O)[O-]	-19	0	0	2	-9	53*
CCOC(=O)c1sc(N=Nc2c(O)[nH]c(=O)[nH]c2=O)c(C(=O)OCC)c1C	-6	0	0	2	4	7
CCN(CC)c1ccc(/C=C2\C(=O)NC(=S)N(C)C2=O)o1	-5	14	3	6	10	55*
CC[n+]1c(/C=C/C=C/c2ccc(N(C)C)cc2)sc2ccccc21	42	-2	-1	4	33*	75*
CCCn1c(C)c(C(=O)c2cccc3ccccc23)c2ccccc21	-29	/	/	/	16	22
COc1cc(/C=C(/C)[N+](=O)[O-])ccc1OCc1ccccc1Cl	37	0	4	2	54*	29
COc1cc2c(cc1OC)[C@H]1C(=O)c3ccc4c(c3O[C@H]1CO2)C[C@@H](C(C)(C)O)O4	23	/	/	/	7	13
CCC1=Nc2cc(C(=O)N3CCC4(CC3)OCCO4)ccc2Sc2ccc(Br)cc21	-33	/	/	20	-40	6
SMILES	OX1R antag-1	TRPN1 ag	TRPML3 ag	GPR7 antag	CHO parental Ca	OX1R antag-2
COc1ccc(N2C(=O)/C(=C/c3ccc(N(C)C)o3)C(=O)NC2=S)cc1	0	/	/	-10	10	38*
CCC(=O)OC1(c2cccc(C)c2)CC(C)N(C)CC1C (centres undefined)	-22	0	0	-7	-8	8
O=C(CCCN1CCC2(CC1)C(=O)NCN2c1ccccc1)c1ccc(F)cc1	106*	53*	50*	102*	99*	10
O=C(C1CCC(=O)N1Cc1ccccc1Cl)N1CCC2(CC1)OCCO2 (centres undefined)	-13	-1	0	0	-1	1
C[CH2][Hg][S]c1ccccc1C(=O)O	89*	/	/	/	73*	3
COc1cc(C=C2C(=O)NC(=O)NC2=O)ccc1OCc1ccc([N+](=O)[O-])cc1	/	0	0	-1	/	/
O=C1OCc2cc(N=Nc3c(O)[nH]c(=O)[nH]c3=O)ccc21	-1	2	1	-6	-7	42*
C[C@]12CCC3C(CC[C@@H]4C[C@H](O)CC[C@]34C)C1CCC2=O (some centres undefined)	-6	/	/	/	-7	8
O=C(O)c1cc[c]([Hg][Cl])cc1	-30	/	/	/	5	5
COC(=O)c1ccc(CC(C(=O)c2ccccc2)N(C)C)cc1 (centres undefined)	-10	/	/	9	-15	15
NC1=NC(=O)C(c2ccccc2)O1 (centres undefined)	/	1	1	1	/	/
C[C@]12CCC3C(CC[C@H]4C[C@@H](O)CC[C@]34C)C1C[C@@H](N)[C@@H]2O (some centres undefined)	-2	/	/	/	-4	5
CCC(=NCCc1c[nH]c2ccccc12)c1c(O)n(C)c(=O)n(C)c1=O	20	6	2	0	44*	27
O=C1NC(=O)N(c2ccccc2)C(=O)/C1=C/c1ccc(Sc2ccccc2)o1	8	2	2	-7	-4	8
Cc1cc(OC(=O)N(C)C)nc(SCc2c(Cl)cccc2Cl)n1	-32	-1	-1	-18	-24	14
O=C1NC(=O)N(c2cccc(Cl)c2)C(=O)/C1=C\c1ccc(Sc2nc3ccccc3[nH]2)o1	62*	20*	14*	-4	39*	9
O=C1NC(=O)N(c2ccccc2F)C(=O)/C1=C/c1ccc(Sc2nc3ccccc3[nH]2)o1	41	43*	46*	2	38	17
C[C@H]1OC[C@@H](C[N+](C)(C)C)O1	9	71*	99*	9	2	14
O=C(c1ccc(F)cc1)C(Cc1ccccc1)N1CCCCC1 (centres undefined)	-21	-2	0	0	-24	5
CN(C)C(=O)Oc1ccc([N+](=O)[O-])cc1	-9	0	1	-6	2	15
O=C(c1c[nH]cc1-c1ccccc1)c1cccc2ccccc12	41	-2	0	0	40*	25
